Consider one compound from ChEMBL document CHEMBL4145630, “Development of Highly Potent and Selective Steroidal Inhibitors and Degraders of CDK8” (ACS Med Chem Lett, 2018).

Molecules are shown by their SMILES. pIC50: −log10 of the molar value.

Assay [1] addresses T1, Cyclin-dependent kinase 19 (Homo sapiens, UniProt Q9BWU1). The experiment in a line: Inhibition of human CDK19 (M1 to N360 residues) expressed in bacterial expression system by KINOMEscan assay.
Assay [2] addresses T2, Cyclin-dependent kinase 8 (Homo sapiens, UniProt P49336). In words: Inhibition of CDK8 (unknown origin).
For assay [3], the target named is T2, Cyclin-dependent kinase 8. In words: Inhibition of CDK8 in human HepG2 cells assessed as reduction in IFNgamma-induced STAT1 phosphorylation at S727 measured after 18 hrs by Western blot analysis. It is filed as cell-based. For orientation: A western blot detects proteins with antibodies after separation by electrophoresis.
The target in assay [4] is T1, Cyclin-dependent kinase 19. In words: Inhibition of human CDK19 (M1 to N360 residues) expressed in bacterial expression system at 10 uM by KINOMEscan assay relative to control.
The target of assay [5] is 1-phosphatidylinositol 3-phosphate 5-kinase (Homo sapiens) (UniProt Q9Y2I7). In words: Inhibition of wild-type human partial length PIKFYVE (F1512 to C2098 residues) expressed in mammalian expression system at 10 uM by Kinomescan method relative to control. In a few lines:
(§1)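 Ambit KINOMEscan binding panel run at a single 10 μM concentration; results expressed relative to control, with a 90% inhibition cutoff applied.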

Assay [6] addresses T3, Serine/threonine-protein kinase Nek1 (Homo sapiens, UniProt Q96PY6).
T3 sequence (Q96PY6 whole entry): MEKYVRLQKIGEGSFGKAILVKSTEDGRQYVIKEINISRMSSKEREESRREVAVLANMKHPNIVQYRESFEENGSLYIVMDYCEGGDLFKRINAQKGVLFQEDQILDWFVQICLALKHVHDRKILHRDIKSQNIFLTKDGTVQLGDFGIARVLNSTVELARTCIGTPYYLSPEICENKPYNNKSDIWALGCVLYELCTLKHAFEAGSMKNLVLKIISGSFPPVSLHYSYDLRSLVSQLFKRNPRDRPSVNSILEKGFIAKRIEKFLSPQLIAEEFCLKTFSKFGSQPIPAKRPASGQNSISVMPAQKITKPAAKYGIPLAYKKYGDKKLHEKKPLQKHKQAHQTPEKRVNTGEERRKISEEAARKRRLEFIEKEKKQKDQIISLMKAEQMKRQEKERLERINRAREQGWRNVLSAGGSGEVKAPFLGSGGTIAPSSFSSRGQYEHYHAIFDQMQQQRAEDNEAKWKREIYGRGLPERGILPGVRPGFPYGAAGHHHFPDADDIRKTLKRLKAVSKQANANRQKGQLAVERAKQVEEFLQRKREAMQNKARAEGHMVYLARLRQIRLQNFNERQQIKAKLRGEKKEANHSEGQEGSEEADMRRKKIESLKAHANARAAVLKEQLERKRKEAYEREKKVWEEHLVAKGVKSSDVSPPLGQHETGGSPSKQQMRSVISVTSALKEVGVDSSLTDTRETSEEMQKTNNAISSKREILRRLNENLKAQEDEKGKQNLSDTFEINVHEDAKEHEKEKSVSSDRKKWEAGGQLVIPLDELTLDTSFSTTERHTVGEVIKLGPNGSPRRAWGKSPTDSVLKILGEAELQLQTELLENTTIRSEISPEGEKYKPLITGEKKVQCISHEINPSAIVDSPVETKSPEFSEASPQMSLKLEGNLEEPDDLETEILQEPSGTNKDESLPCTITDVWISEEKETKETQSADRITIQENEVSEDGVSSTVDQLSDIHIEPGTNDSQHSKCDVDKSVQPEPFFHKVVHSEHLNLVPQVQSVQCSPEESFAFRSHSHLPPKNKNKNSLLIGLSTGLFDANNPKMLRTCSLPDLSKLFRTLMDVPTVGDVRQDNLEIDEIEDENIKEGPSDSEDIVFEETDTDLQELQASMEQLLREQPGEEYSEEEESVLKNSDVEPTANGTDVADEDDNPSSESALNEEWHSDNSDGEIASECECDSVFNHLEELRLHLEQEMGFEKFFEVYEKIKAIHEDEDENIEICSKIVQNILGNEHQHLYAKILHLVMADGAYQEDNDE
The experiment in a line: Inhibition of wild-type human partial length NEK1 (M1 to K278 residues) expressed in bacterial expression system by Kinomescan method.

Assay [7] concerns the target T2, Cyclin-dependent kinase 8. In words: Inhibition of wild-type human partial length CDK8 (M1 to T360 residues) expressed in bacterial expression system at 10 uM by Kinomescan method relative to control. In a few lines: as §1
Assay [8] addresses T4, Serine/threonine-protein kinase Nek1 (Homo sapiens) (UniProt Q96PY6).
T4 sequence (whole entry): T3 sequence (Q96PY6 whole entry)
In words: Inhibition of wild-type human partial length NEK1 (M1 to K278 residues) expressed in bacterial expression system at 10 uM by Kinomescan method relative to control. In short, it runs like this: as §1

T2 sequence (P49336 whole entry): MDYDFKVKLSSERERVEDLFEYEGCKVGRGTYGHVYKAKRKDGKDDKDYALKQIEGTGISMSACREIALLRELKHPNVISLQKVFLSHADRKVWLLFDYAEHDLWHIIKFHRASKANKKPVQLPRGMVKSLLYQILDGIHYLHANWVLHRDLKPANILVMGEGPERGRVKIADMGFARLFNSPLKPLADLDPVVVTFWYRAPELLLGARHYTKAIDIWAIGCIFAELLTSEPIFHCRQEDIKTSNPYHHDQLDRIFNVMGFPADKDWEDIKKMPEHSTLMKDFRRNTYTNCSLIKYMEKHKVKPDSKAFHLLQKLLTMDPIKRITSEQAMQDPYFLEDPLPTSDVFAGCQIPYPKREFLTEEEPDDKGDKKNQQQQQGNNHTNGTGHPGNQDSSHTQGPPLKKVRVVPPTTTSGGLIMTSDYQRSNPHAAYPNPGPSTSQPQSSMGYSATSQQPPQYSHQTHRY
T1 sequence (Q9BWU1 whole entry, the tested form may be a part): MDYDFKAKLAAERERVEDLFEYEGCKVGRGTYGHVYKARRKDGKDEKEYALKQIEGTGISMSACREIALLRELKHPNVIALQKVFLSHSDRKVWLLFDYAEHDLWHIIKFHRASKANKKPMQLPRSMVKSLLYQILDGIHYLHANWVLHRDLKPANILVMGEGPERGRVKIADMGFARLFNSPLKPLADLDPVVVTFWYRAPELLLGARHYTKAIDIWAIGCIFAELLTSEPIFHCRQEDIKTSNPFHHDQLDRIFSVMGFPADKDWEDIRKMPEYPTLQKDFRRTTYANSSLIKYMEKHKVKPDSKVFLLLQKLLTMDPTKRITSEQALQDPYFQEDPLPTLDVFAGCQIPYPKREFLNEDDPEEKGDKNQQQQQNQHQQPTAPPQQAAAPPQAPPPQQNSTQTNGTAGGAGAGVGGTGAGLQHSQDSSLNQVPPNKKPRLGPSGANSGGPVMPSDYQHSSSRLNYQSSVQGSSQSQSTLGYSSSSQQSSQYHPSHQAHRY
Chain of 1-phosphatidylinositol 3-phosphate 5-kinase (Homo sapiens) (Q9Y2I7 whole entry, the tested form may be a part): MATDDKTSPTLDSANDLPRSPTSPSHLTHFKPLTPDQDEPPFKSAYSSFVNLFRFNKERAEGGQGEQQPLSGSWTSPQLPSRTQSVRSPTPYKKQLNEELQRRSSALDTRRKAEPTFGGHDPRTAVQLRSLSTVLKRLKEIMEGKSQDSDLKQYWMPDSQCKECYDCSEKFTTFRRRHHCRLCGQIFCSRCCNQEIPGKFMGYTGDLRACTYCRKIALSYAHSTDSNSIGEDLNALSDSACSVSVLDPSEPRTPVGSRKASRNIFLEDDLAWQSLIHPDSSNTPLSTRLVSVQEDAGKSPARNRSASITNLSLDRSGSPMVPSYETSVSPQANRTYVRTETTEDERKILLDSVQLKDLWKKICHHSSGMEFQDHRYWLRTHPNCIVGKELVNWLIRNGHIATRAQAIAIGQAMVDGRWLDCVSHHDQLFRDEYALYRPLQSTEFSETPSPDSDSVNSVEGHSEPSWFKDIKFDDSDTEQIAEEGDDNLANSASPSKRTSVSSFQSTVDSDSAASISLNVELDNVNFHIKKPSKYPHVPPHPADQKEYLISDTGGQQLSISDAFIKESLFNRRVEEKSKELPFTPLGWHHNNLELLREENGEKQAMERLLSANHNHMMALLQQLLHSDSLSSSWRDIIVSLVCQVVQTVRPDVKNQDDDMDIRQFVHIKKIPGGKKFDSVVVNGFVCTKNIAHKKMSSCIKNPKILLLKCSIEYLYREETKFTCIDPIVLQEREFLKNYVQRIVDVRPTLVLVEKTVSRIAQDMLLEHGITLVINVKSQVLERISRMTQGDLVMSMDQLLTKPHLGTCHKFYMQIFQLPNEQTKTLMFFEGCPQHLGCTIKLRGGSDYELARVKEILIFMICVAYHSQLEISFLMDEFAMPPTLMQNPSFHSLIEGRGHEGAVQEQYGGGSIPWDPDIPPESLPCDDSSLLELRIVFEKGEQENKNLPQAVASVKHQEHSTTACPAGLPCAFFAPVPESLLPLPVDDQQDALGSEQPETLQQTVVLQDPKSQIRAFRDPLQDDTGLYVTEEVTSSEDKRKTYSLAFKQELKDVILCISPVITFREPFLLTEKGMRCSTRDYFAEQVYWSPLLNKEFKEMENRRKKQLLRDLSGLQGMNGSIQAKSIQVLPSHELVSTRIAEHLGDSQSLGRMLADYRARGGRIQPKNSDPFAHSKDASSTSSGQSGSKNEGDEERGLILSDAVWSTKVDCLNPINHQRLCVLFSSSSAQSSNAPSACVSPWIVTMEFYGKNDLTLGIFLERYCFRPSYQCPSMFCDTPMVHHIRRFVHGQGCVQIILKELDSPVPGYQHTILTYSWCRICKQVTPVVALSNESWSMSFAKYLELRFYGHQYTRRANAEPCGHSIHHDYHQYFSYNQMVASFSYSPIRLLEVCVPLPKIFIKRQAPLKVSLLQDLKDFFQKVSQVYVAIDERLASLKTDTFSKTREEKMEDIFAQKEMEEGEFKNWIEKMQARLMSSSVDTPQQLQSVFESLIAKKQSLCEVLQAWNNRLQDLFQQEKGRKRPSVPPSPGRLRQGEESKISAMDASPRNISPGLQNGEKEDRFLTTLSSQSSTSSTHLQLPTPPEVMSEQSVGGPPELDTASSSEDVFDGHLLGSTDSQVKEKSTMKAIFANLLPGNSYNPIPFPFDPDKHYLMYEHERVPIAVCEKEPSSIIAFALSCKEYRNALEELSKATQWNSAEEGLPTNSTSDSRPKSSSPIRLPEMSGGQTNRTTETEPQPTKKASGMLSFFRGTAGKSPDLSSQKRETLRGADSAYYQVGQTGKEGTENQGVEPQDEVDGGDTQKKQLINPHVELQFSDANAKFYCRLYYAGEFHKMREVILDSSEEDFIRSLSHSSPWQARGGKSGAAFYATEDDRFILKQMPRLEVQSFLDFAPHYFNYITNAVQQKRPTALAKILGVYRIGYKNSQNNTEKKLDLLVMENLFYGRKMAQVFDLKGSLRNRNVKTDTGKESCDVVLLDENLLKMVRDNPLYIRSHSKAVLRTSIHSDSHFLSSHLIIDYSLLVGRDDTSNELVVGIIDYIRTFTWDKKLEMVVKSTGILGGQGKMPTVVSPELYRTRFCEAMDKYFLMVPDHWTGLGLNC

As a reminder, the pIC50 is the IC50 on a negative log10 scale, so that one unit is a factor of ten. As usually defined, the inhibition is the drop in the measured response relative to a control, in per cent. Take `CN(C)[C@H]1CC[C@@]2(C)C(=CC[C@H]3[C@@H]4CC[C@H](c5ccc6ccncc6c5)[C@@]4(C)CC[C@@H]32)C1`: the values for the pIC50 in assay [1], in assay [2] and in assay [6] were 8.10, 7.80 and less than 5.00, respectively. Also, the inhibition entry in assay [3] is “Dose-dependent effect”; in assay [4], more than 90%; in assay [5], more than 90%; in assay [7], more than 90%; in assay [8], more than 90%.
